Drawing on ChEMBL document CHEMBL4330067, “Synthesis and mechanistic studies of diketo acids and their bioisosteres as potential antibacterial agents” (Eur J Med Chem, 2019), this text covers inhibition, MIC and Ki for 19 compounds.

Each structure is given as a SMILES string. Values after ≈ are worked out from the molar mass of the structure shown. Where only a bound is given, the exact number is not on record here.

Experiment [1] has as its system Enterococcus faecalis. Put plainly: Inhibition of Enterococcus faecalis methionine aminopeptidase 1A at 100 uM using Met-AMC as substrate relative to control. Put shortly: (§1)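 Purified MetAP at 4 µM in 50 mM HEPES with 150 mM KCl and CoCl2 at 3 molar equivalents of enzyme. pH 7.5 for SpMetAP1a and EfMetAP1a, pH 8.0 for HsMetAP1b. Substrate L-Met-AMC at 50, 100 and 150 µM. Compounds (10 mM DMSO stocks) tested over 1 to 120 µM for % inhibition; Ki by Dixon method.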

The species entered for experiment [2] is Homo sapiens. Kind of experiment: Inhibition of human methionine aminopeptidase 1B at 100 uM using Met-AMC as substrate relative to control. The method in brief: as §1
In experiment [3] the test system is Streptococcus pneumoniae. Put plainly: Inhibition of Streptococcus pneumoniae methionine aminopeptidase 1A at 100 uM using Met-AMC as substrate relative to control. Put shortly: as §1
Experiment [4] relates to Streptococcus pneumoniae. Kind of experiment: Antibacterial activity against Streptococcus pneumoniae MTCC 655 after 24 hrs by broth dilution assay. Format: functional. Conditions: MTCC 655, 24 h. The method in brief: (§2)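 Broth dilution per NCCLS in nutrient broth, serial dilutions 1000 to 7.8 µg/mL, DMSO below 4% final. Inoculum approx. 2.5×10⁶ cells/mL, 37 °C with shaking at 150 rpm for 24 h. MIC taken as the lowest concentration with no visible growth. Ciprofloxacin served as positive control.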

The nature of experiment [5]: Inhibition of human methionine aminopeptidase 1B using Met-AMC as substrate by Dixon method. Put shortly:
as §1

Experiment [6] is described as follows: Inhibition of Enterococcus faecalis methionine aminopeptidase 1A using Met-AMC as substrate by Dixon method. The method in brief: as §1
For experiment [7], the system named is Pseudomonas aeruginosa. Kind of experiment: Antibacterial activity against Pseudomonas aeruginosa MTCC 2453 after 24 hrs by broth dilution assay. Format: functional. The conditions noted are these: MTCC 2453, 24 h. The method in brief: as §2
For experiment [8], the system named is Enterococcus faecalis. Kind of experiment: Antibacterial activity against Enterococcus faecalis MTCC 439 after 24 hrs by broth dilution assay. It is filed as functional. The conditions noted are these: MTCC 439, 24 h. The method in brief: as §2
The nature of experiment [9]: Inhibition of Streptococcus pneumoniae methionine aminopeptidase 1A using Met-AMC as substrate by Dixon method. The method in brief: as §1
Experiment [10] in a line: Inhibition of Mycobacterium tuberculosis methionine aminopeptidase 1C using Met-AMC as substrate by Dixon method.
Experiment [11] deals with Klebsiella pneumoniae. Kind of experiment: Antibacterial activity against Klebsiella pneumoniae ATCC 700603 after 24 hrs by broth dilution assay. It is filed as functional. The conditions noted are these: Klebsiella pneumoniae, 700603, 24 h. The method in brief:
as §2

Experiment [12] relates to Mycobacterium tuberculosis. Kind of experiment: Inhibition of Mycobacterium tuberculosis methionine aminopeptidase 1C at 100 uM using Met-AMC as substrate relative to control. The method in brief: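 Purified MtMetAP1c (4 µM) in 50 mM Hepes pH 7.5 with 150 mM KCl and CoCl2 at three molar equivalents of enzyme. Substrate was L-Met-AMC at 50, 100 or 150 µM. Compounds came from 10 mM DMSO stocks. Percent inhibition was taken against the uninhibited control.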

The subject of experiment [13] is Salmonella typhimurium. Put plainly: Antibacterial activity against Salmonella typhimurium MTCC 3224 after 24 hrs by broth dilution assay. Conditions: Salmonella enterica, MTCC 3224, 24 h. It is filed as functional, Salmonella enterica subsp. enterica serovar Typhimurium. Put shortly:
as §2

Experiment [14] has as its system Escherichia coli. Kind of experiment: Antibacterial activity against Escherichia coli ATCC 25922 after 24 hrs by broth dilution assay. It is filed as functional. Conditions: ATCC 25922, 24 h. The method in brief: as §2

`COC(=O)[C@@H](C)NC(=O)c1cc(-c2oc3ccc(Br)cc3c2C)no1`: the inhibition in experiment [1] was 18.8%; in experiment [2], 45.1%; in [3], 36.5%.

In the case of `COC(=O)[C@@H](C)NC(=O)/C(O)=C/C(=O)c1ccccc1C`, the minimal inhibitory concentration (MIC) was determined as 125 µg/mL (≈ 429 µM) in experiment [4]; 1000 µg/mL (≈ 3430 µM) in experiment [7]; 500 µg/mL (≈ 1720 µM) in experiment [8]; 1000 µg/mL (≈ 3430 µM) in [11]; 1000 µg/mL (≈ 3430 µM) in [13]; 1000 µg/mL (≈ 3430 µM) in experiment [14]. Besides, the Ki in experiment [5] was found to be 113 µM; in experiment [6] it was 60.4 µM; in experiment [9], 51.9 µM; in experiment [10], 32.6 µM. In addition, the inhibition stood at 59.6% in experiment [1], 67.1% in [12], 51.9% in experiment [2] and 57% in experiment [3].

Take `Cc1ccccc1C(=O)/C=C(\O)C(=O)O`: the minimum inhibitory concentration (MIC) in experiment [4] stood at 500 µg/mL (≈ 2420 µM); in [7], 1000 µg/mL (≈ 4850 µM); in experiment [8] it was 500 µg/mL (≈ 2420 µM); in experiment [11] it was 1000 µg/mL (≈ 4850 µM); in experiment [13], 1000 µg/mL (≈ 4850 µM); in experiment [14], 250 µg/mL (≈ 1210 µM). Besides, the Ki in experiment [5] was found to be 73.8 µM; in [6], 62.6 µM; in [9], 87.5 µM; in experiment [10], 37.5 µM. In addition, the inhibition was 54.7% in experiment [1], 65.7% in experiment [12], 52.3% in experiment [2] and 62.8% in experiment [3].

On to `COC(=O)[C@@H](C)NC(=O)c1cc(-c2ccccc2C)no1`, for which the Ki in experiment [5] stood at 137 µM. The inhibition in experiment [1] turned out to be 24.9%; in experiment [12] it was 45.9%; in experiment [2], 51.1%; in experiment [3], 37%.

With `Cc1ccccc1-c1cc(C(=O)N[C@H](C)C(=O)O)on1`, in experiment [5], the Ki was 86.9 µM. Also, the inhibition in experiment [1] came to 43.4%; in experiment [12], 40.9%; in [2], 50.2%; in experiment [3] it was 44.6%.

With `Cc1c(-c2cc(C(=O)O)on2)oc2ccc(Br)cc12`, the inhibition was determined as 40.3% in [1], 39.1% in experiment [12], 47.3% in [2] and 43.2% in [3].

In the case of `CCOC(=O)/C(O)=C/C(=O)c1ccc(Cl)cc1`, the MIC in experiment [4] was 500 µg/mL (≈ 1960 µM); in experiment [7] it was 500 µg/mL (≈ 1960 µM); in experiment [8] it was 250 µg/mL (≈ 982 µM); in experiment [11], greater than 1000 µg/mL; in experiment [13], 500 µg/mL (≈ 1960 µM); in [14], 500 µg/mL (≈ 1960 µM). Also, the Ki in [5] was 56.1 µM; in experiment [9], 62.6 µM; in experiment [10], 39.5 µM. In addition, the inhibition in [1] is 27.3%; in experiment [12], 70.5%; in [2], 61%; in experiment [3], 55.3%.

As for `COC(=O)[C@@H](C)NC(=O)c1cc(-c2ccc(Cl)cc2)no1`, the inhibition in [1] was 15.4%; in [12], 53.2%; in experiment [2], 43.1%; in experiment [3], 43.8%. In [10], this compound showed a Ki of 134 µM.

As for `C[C@@H](NC(=O)c1cc(-c2ccc(Cl)cc2)no1)C(=O)O`, the inhibition was 23.6% in [1], 51.7% in experiment [12], 47.2% in experiment [2] and 43.7% in [3]. Further, in experiment [10], the Ki was 94.6 µM.

In the case of `CCOC(=O)c1cc(-c2oc3ccc(Br)cc3c2C)no1`, the inhibition in experiment [1] amounted to 21.1%; in experiment [12], 41.3%; in [2] it was 43.6%; in experiment [3], 40.6%.

For `CCOC(=O)c1cc(-c2ccccc2C)no1`, in experiment [5], the inhibition constant Ki was determined as 123 µM. For the same compound, the inhibition in [1] came to 27.6%; in experiment [12] it was 47.1%; in experiment [2] it was 48.9%; in experiment [3], 41.4%.

As for `O=C(O)c1cc(-c2ccc(Cl)cc2)no1`, the inhibition in experiment [1] came to 20%; in experiment [12], 58.2%; in experiment [2], 43.9%; in experiment [3], 39.7%. Also, in [10], the Ki turned out to be 71.8 µM.

Consider `CCOC(=O)c1cc(-c2ccc(Cl)cc2)no1`, for which the MIC in experiment [4] is 1000 µg/mL (≈ 3970 µM); in experiment [7], 500 µg/mL (≈ 1990 µM); in experiment [8], 500 µg/mL (≈ 1990 µM); in experiment [11] it was 1000 µg/mL (≈ 3970 µM); in experiment [13], greater than 1000 µg/mL; in [14] it was 500 µg/mL (≈ 1990 µM). Further, the Ki in experiment [5] worked out at 160 µM; in experiment [10], 152 µM. The inhibition in experiment [1] worked out at 19.4%; in experiment [12], 47.4%; in experiment [2], 66.3%; in experiment [3], 40.3%.

In the case of `Cc1c(-c2cc(C(=O)N[C@H](C)C(=O)O)on2)oc2ccc(Br)cc12`, the MIC in experiment [4] was 250 µg/mL (≈ 636 µM); in experiment [7] it was 1000 µg/mL (≈ 2540 µM); in [8], 125 µg/mL (≈ 318 µM); in experiment [11] it was greater than 1000 µg/mL; in [13] it was 500 µg/mL (≈ 1270 µM); in experiment [14] it was 500 µg/mL (≈ 1270 µM). In addition, the affinity in experiment [5] corresponds to a Ki of 3.11 µM. In addition, the inhibition in experiment [1] came out at 34.6%; in experiment [12] it was 33.2%; in experiment [2], 93.4%; in experiment [3], 42.8%.

Turning to `CCOC(=O)/C(O)=C/C(=O)c1oc2ccc(Br)cc2c1C`, the MIC in [4] was determined as 250 µg/mL (≈ 708 µM); in [7], 1000 µg/mL (≈ 2830 µM); in [8] it was 250 µg/mL (≈ 708 µM); in experiment [11], 500 µg/mL (≈ 1420 µM); in experiment [13], 1000 µg/mL (≈ 2830 µM); in experiment [14], 250 µg/mL (≈ 708 µM). The Ki in experiment [5] stood at 19.8 µM; in [6], 10.8 µM; in [9], 68.2 µM; in experiment [10] it was 18.2 µM. Besides, the inhibition in experiment [1] turned out to be 93.3%; in experiment [12] it was 91.6%; in [2], 86%; in experiment [3], 73%.

In the case of `Cc1c(C(=O)/C=C(\O)C(=O)O)oc2ccc(Br)cc12`, the MIC was 62.5 µg/mL (≈ 192 µM) in experiment [4]; 125 µg/mL (≈ 384 µM) in experiment [7]; 62.5 µg/mL (≈ 192 µM) in [8]; 1000 µg/mL (≈ 3080 µM) in experiment [11]; 500 µg/mL (≈ 1540 µM) in [13]; 1000 µg/mL (≈ 3080 µM) in experiment [14]. Besides, the Ki in experiment [5] stood at 32.7 µM; in experiment [6], 17.7 µM; in experiment [9], 27.5 µM; in experiment [10], 26.3 µM. Also, the inhibition in experiment [1] came to 91.9%; in experiment [12], 93.5%; in experiment [2] it was 88.2%; in experiment [3], 93.4%.

Take `CCOC(=O)/C(O)=C/C(=O)c1ccccc1C`: the MIC was determined as 250 µg/mL (≈ 1070 µM) in experiment [4]; 1000 µg/mL (≈ 4270 µM) in experiment [7]; 250 µg/mL (≈ 1070 µM) in experiment [8]; 1000 µg/mL (≈ 4270 µM) in [11]; 1000 µg/mL (≈ 4270 µM) in [13]; 250 µg/mL (≈ 1070 µM) in experiment [14]. Also, the inhibitory constant (Ki) worked out at 74.3 µM in experiment [5], 98.5 µM in experiment [9] and 36.7 µM in experiment [10]. Moreover, the inhibition in experiment [1] came out at 43.5%; in experiment [12], 55.8%; in experiment [2], 61.4%; in [3], 50.3%.

Consider `Cc1ccccc1C(=O)/C=C(\O)C(=O)N[C@H](C)C(=O)O`, for which the MIC in experiment [4] was 500 µg/mL (≈ 1800 µM); in experiment [7] it was 1000 µg/mL (≈ 3610 µM); in [8] it was 500 µg/mL (≈ 1800 µM); in experiment [11], 1000 µg/mL (≈ 3610 µM); in experiment [13] it was 1000 µg/mL (≈ 3610 µM); in experiment [14] it was 1000 µg/mL (≈ 3610 µM). The Ki in experiment [5] stood at 54 µM; in experiment [6], 64 µM; in experiment [9] it was 59.9 µM. For the same compound, the inhibition in experiment [1] was 63.2%; in [12] it was 47.7%; in [2], 59.2%; in experiment [3], 58%.

Consider `Cc1ccccc1-c1cc(C(=O)O)on1`, for which the Ki in experiment [5] turned out to be 104 µM. In addition, the inhibition in [1] is 32%; in [12], 43.7%; in experiment [2], 49%; in experiment [3] it was 42.4%.
